ChEMBL document CHEMBL1649328, “Assessment of pandemic and seasonal influenza A (H1N1) virus susceptibility to neuraminidase inhibitors in three enzyme activity inhibition assays” (Antimicrob Agents Chemother, 2010)

Experiments:
Type in all cases: functional, organism-based
[1] = system: Influenza A virus; test: Antiviral activity against influenza A (A/Washington/29/2009 (H1N1)) virus after 30 mins by MUNANA substrate based fluorometric assay; details: 0.5 h
Method in brief: (§1)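 Fluorometric NA inhibition with MUNANA (100 μM final). Titrated virus in NA-Star buffer (26 mM MES, 4 mM CaCl2, pH 6.0) was preincubated with ten half-log inhibitor dilutions (0.03–1,000 nM final) for 30 min at 37°C, then with substrate for 30 min at 37°C. The reaction was stopped with 0.1 M glycine in 25% ethanol, pH 10.7, and 4-methylumbelliferone was read at ex 365/em 450 nm. IC50 came from a Vmax·[1−x/(K+x)] fit, mean of ≥3 experiments.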

[2] = system: Influenza A virus; test: Antiviral activity against influenza A (A/Washington/10/2008 (H1N1)) virus after 16 to 18 hrs by fetuin substrate based colorimetric assay
Method in brief: (§2)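 Colorimetric NA inhibition with fetuin substrate. Virus was diluted in NA-Star buffer (26 mM MES, 4 mM CaCl2, pH 6.0) to give OD549 of 0.4–0.8 after 18 h. It was preincubated with ten half-log inhibitor dilutions (0.03–1,000 nM final) for 1 h at 37°C, then with fetuin (5.5 mg/ml final) for 16–18 h at 37°C. Released sialic acid was read at 549 nm after periodate/TBA reaction and butanol extraction. IC50 came from a Vmax·[1−x/(K+x)] fit, mean of ≥2 experiments.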

[3] = system: Influenza A virus; test: Antiviral activity against influenza A (A/New York/18/2009 (H1N1)) virus after 16 to 18 hrs by fetuin substrate based colorimetric assay; method in brief: as §2
[4] = system: Influenza A virus; test: Antiviral activity against influenza A (A/New York/18/2009 (H1N1)) virus after 30 mins by MUNANA substrate based fluorometric assay; details: 0.5 h; method in brief: as §1
[5] = system: Influenza A virus; test: Antiviral activity against influenza A (A/Singapore/91/2009 (H1N1)) virus after 30 mins by MUNANA substrate based fluorometric assay; details: 0.5 h; method in brief: as §1
[6] = system: Influenza A virus; test: Antiviral activity against influenza A (A/Washington/10/2008 (H1N1)) virus after 30 mins by NA-star substrate based chemiluminescent assay; details: 0.5 h
Method in brief: (§3)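 Titrated virus in NA-Star buffer (26 mM MES, 4 mM CaCl2, pH 6.0) was preincubated with ten half-log inhibitor dilutions (0.03–1,000 nM final) for 30 min at 37°C, then with substrate for 30 min at room temperature. Accelerator solution was added and luminescence read for 0.1 s. IC50 came from a Vmax·[1−x/(K+x)] fit, mean of ≥3 experiments.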

[7] = system: Influenza A virus; test: Antiviral activity against influenza A (A/Washington/29/2009 (H1N1)) virus after 16 to 18 hrs by fetuin substrate based colorimetric assay; method in brief: as §2
[8] = system: Influenza A virus; test: Antiviral activity against influenza A (A/Washington/10/2008 (H1N1)) virus after 30 mins by MUNANA substrate based fluorometric assay; details: 0.5 h; method in brief: as §1
[9] = system: Influenza A virus; test: Antiviral activity against influenza A (A/Singapore/91/2009 (H1N1)) virus after 16 to 18 hrs by fetuin substrate based colorimetric assay; method in brief: as §2
[10] = system: Influenza A virus; test: Antiviral activity against influenza A (A/New York/18/2009 (H1N1)) virus after 30 mins by NA-star substrate based chemiluminescent assay; details: 0.5 h; method in brief: as §3
[11] = system: Influenza A virus; test: Antiviral activity against influenza A (A/North Carolina/02/2009 (H1N1)) virus after 16 to 18 hrs by fetuin substrate based colorimetric assay; method in brief: as §2
[12] = system: Influenza A virus; test: Antiviral activity against influenza A (A/Washington/29/2009 (H1N1)) virus after 30 mins by NA-star substrate based chemiluminescent assay; details: 0.5 h; method in brief: as §3
[13] = system: Influenza A virus; test: Antiviral activity against influenza A (A/North Carolina/02/2009 (H1N1)) virus after 30 mins by MUNANA substrate based fluorometric assay; details: 0.5 h; method in brief: as §1
[14] = system: Influenza A virus; test: Antiviral activity against influenza A (A/North Carolina/02/2009 (H1N1)) virus after 30 mins by NA-star substrate based chemiluminescent assay; details: 0.5 h; method in brief: as §3
[15] = system: Influenza A virus; test: Antiviral activity against influenza A (A/Singapore/91/2009 (H1N1)) virus after 30 mins by NA-star substrate based chemiluminescent assay; details: 0.5 h; method in brief: as §3

Q: For `C/C=C\[C@@H]1C[C@H](C(=O)O)N[C@H]1[C@@H](NC(C)=O)[C@](C)(CCC)OC`, which IC50 [1] is on record?
A: 0.53 nM

Q: What about the IC50 [2] of the same molecule?
A: 1.03 nM

Q: And the IC50 [3]?
A: 0.9 nM

Q: And the IC50 [4]?
A: 0.74 nM

Q: What about the IC50 [5] of the same molecule?
A: 0.46 nM

Q: What about the IC50 [6] of the same molecule?
A: 0.16 nM

Q: What about the IC50 [7] of the same molecule?
A: 1.31 nM

Q: What about the IC50 [8] of the same molecule?
A: 0.51 nM

Q: And the IC50 [9]?
A: 1.4 nM

Q: And the IC50 [10]?
A: 0.43 nM

Q: And the IC50 [11]?
A: 0.75 nM

Q: And the IC50 [12]?
A: 0.35 nM

Q: What about the IC50 [13] of the same molecule?
A: 0.51 nM

Q: What about the IC50 [14] of the same molecule?
A: 0.18 nM

Q: And the IC50 [15]?
A: 0.27 nM

Q: Which IC50 [1] does the source give for `CO[C@@H]([C@@H]1OC(C(=O)O)=C[C@H](NC(=N)N)[C@H]1NC(C)=O)[C@H](O)CO` [LANINAMIVIR] here?
A: 0.74 nM

Q: And the IC50 [2]?
A: 0.79 nM

Q: What about the IC50 [3] of the same molecule?
A: 0.74 nM

Q: What about the IC50 [4] of the same molecule?
A: 0.96 nM

Q: And the IC50 [5]?
A: 0.51 nM

Q: And the IC50 [6]?
A: 0.14 nM

Q: What about the IC50 [7] of the same molecule?
A: 1.57 nM

Q: What about the IC50 [8] of the same molecule?
A: 0.53 nM

Q: What about the IC50 [9] of the same molecule?
A: 0.9 nM

Q: And the IC50 [10]?
A: 0.49 nM

Q: And the IC50 [11]?
A: 0.86 nM

Q: And the IC50 [12]?
A: 0.49 nM

Q: What about the IC50 [13] of the same molecule?
A: 0.61 nM

Q: And the IC50 [15]?
A: 0.3 nM

Q: How did the IC50 [1] turn out when `CCC(CC)[C@H](NC(C)=O)[C@@H]1[C@H](O)[C@@H](C(=O)O)C[C@H]1NC(=N)N` [PERAMIVIR ANHYDROUS] was run?
A: 0.2 nM

Q: And the IC50 [2]?
A: 0.75 nM

Q: And the IC50 [3]?
A: 0.41 nM

Q: And the IC50 [4]?
A: 0.32 nM

Q: What about the IC50 [5] of the same molecule?
A: 0.14 nM

Q: And the IC50 [6]?
A: 0.11 nM

Q: What about the IC50 [7] of the same molecule?
A: 0.49 nM

Q: And the IC50 [8]?
A: 0.18 nM

Q: And the IC50 [9]?
A: 0.55 nM

Q: What about the IC50 [10] of the same molecule?
A: 0.12 nM

Q: And the IC50 [11]?
A: 0.7 nM

Q: And the IC50 [12]?
A: 0.14 nM

Q: And the IC50 [13]?
A: 0.19 nM

Q: What about the IC50 [14] of the same molecule?
A: 0.08 nM

Q: What about the IC50 [15] of the same molecule?
A: 0.11 nM
